Consider one compound from ChEMBL document CHEMBL4732034, “Amino alcohol acrylonitriles as broad spectrum and tumour selective cytotoxic agents” (RSC Med Chem, 2021).

For series [1], the system named is T47D. Description: Cytotoxicity against human T47D cells assessed as growth inhibition measured after 72 hrs by SRB assay. Format: functional. The method in brief:
(§1)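 Cancer lines were kept in DMEM with 10% FBS and glutamine at 37 °C, 5% CO2, and seeded at 2500–4000 cells per well in duplicate. Compound (from 40 mM DMSO stocks) was added 24 h after plating and left for 72 h. Cells were TCA-fixed, stained with SRB and read at 540 nm. GI50 came from an eight-point dose-response, using the change from day-0 optical density, with three to four independent replicates.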
(In general: In SRB staining, fixed cells bind dye roughly in proportion to their protein.)

The subject of series [2] is A2780. The series is described as follows: Cytotoxicity against human A2780 cells assessed as growth inhibition measured after 72 hrs by SRB assay. Format: functional. The method in brief:
as §1

The subject of series [3] is BE(2)-C. Description: Cytotoxicity against human BE2C cells assessed as growth inhibition measured after 72 hrs by SRB assay. Format: functional. The method, boiled down: as §1
Series [4] deals with U-87 MG. The series is described as follows: Cytotoxicity against human U87 cells assessed as growth inhibition measured after 72 hrs by SRB assay. The format is functional, U-87MG ATCC. The method in brief: as §1
In series [5] the test system is A-431. The series is described as follows: Cytotoxicity against human A431 cells assessed as growth inhibition measured after 72 hrs by SRB assay. Format: functional. The method, boiled down:
as §1

In series [6] the test system is DU-145. Description: Cytotoxicity against human DU-145 cells assessed as growth inhibition measured after 72 hrs by SRB assay. The format is functional. The method, boiled down:
as §1

Series [7] deals with T1, Aryl hydrocarbon receptor (Homo sapiens, UniProt P35869).
T1 sequence (P35869 whole entry): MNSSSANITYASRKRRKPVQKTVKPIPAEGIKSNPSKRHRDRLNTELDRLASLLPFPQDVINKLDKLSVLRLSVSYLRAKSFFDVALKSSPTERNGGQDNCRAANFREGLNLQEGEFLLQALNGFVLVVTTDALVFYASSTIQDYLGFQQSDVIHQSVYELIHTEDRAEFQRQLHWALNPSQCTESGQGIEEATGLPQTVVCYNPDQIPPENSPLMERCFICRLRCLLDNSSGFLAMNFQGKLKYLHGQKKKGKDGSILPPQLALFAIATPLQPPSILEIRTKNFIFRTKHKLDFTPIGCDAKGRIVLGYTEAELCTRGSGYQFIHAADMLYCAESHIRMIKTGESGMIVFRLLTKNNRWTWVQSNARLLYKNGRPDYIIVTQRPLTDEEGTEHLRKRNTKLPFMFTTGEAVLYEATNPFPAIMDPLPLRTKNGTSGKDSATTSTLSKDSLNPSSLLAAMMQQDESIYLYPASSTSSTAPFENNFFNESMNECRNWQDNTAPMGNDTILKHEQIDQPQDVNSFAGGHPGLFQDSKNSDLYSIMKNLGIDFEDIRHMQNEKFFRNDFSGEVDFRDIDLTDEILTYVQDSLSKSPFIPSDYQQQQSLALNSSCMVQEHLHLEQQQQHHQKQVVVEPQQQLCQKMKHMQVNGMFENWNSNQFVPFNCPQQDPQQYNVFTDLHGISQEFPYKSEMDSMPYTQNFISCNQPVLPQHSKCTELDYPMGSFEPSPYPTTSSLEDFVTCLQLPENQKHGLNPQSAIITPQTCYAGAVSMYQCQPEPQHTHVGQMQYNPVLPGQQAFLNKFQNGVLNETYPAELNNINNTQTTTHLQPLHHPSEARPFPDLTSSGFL
The series is described as follows: Activation of AhR in human HT29-Lucia cells expressing secreted Lucia luciferase reporter gene assessed as increase in receptor transactivation by measuring fold increase in reporter activity at 25 uM measured after 48 hrs by luciferase reporter gene assay relative to control. Format: cell-based. Particulars: HT-29, human, read-out: FC. The method in brief:
(§2)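 HT29-Lucia cells (stable secreted Lucia luciferase reporter under a minimal promoter with the human CYP1A1 regulatory sequence, six DREs) were grown without antibiotics for 24 h before compound addition. At 24 and 48 h, supernatant was read by luminescence with QUANTI-Luc. Assays were run twice, and values are fold-change versus DMSO-treated cells. FICZ and CH223191 (5 μM) were included as controls.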
(In general: In a reporter assay the amount or activity of a reporter protein is the signal.)

The test system of series [8] is MDA-MB-468. The series is described as follows: Cytotoxicity against human MDA-MB-468 cells assessed as growth inhibition measured after 72 hrs by SRB assay. Format: functional. The method in brief: as §1
Series [9] is described as follows: Cytotoxicity against human SJG2 cells assessed as growth inhibition measured after 72 hrs by SRB assay. The following applies: SJ-G2. The format is functional. The method, boiled down: as §1
A short description of series [10]: Cytotoxicity against human MCF10A cells assessed as growth inhibition measured after 72 hrs by SRB assay. The format is cell-based, MCF-10A.
Series [11] has as its system MCF7. Description: Cytotoxicity against human MCF-7 cells assessed as growth inhibition measured after 72 hrs by SRB assay. The format is functional. The method in brief: as §1
Series [12] is described as follows: Selectivity index, ratio of GI50 for human MCF10A cells to GI50 for human MCF-7 cells by SRB assay. The format is toxicity. The following applies: MCF10A cells versus MCF-7 cells, read-out: RatioGI50. The method, boiled down:
(§3)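 Fold selectivity is the MCF10A GI50 divided by the cancer-line GI50. Each GI50 is from the 72 h SRB assay: eight-point dose-response, day-0 optical density baseline, three to four separate replicates.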

The subject of series [13] is MIA PaCa-2. Description: Cytotoxicity against human MIA cells assessed as growth inhibition measured after 72 hrs by SRB assay. The format is functional. The method, boiled down: as §1
Series [14] concerns HT-29. The series is described as follows: Cytotoxicity against human HT29 cells assessed as growth inhibition measured after 72 hrs by SRB assay. Format: functional. The method, boiled down:
as §1

Series [15] can be described thus: Selectivity index, ratio of GI50 for human MCF10A cells to GI50 for human T47D cells by SRB assay. Format: toxicity. Particulars: MCF10A cells versus T47D cells, read-out: RatioGI50. The method, boiled down:
as §3

Series [16] relates to NCI-H460. The series is described as follows: Cytotoxicity against human H460 cells assessed as growth inhibition measured after 72 hrs by SRB assay. The format is functional. The method in brief: as §1
For series [17], the target named is T1, Aryl hydrocarbon receptor. The series is described as follows: Activation of AhR in human HT29-Lucia cells expressing secreted Lucia luciferase reporter gene assessed as increase in receptor transactivation by measuring fold increase in reporter activity at 25 uM measured after 24 hrs by luciferase reporter gene assay relative to control. Particulars: HT-29, human, read-out: FC. The format is cell-based. The method, boiled down:
as §2

The nature of series [18]: Selectivity index, ratio of GI50 for human MCF10A cells to GI50 for human MDA-MB-468 cells by SRB assay. Format: toxicity. The following applies: MCF10A cells versus MDA-MB-468 cells, read-out: RatioGI50. The method in brief: as §3
Series [19] concerns the target T2, CYP1A1 (Homo sapiens, UniProt P35869).
T2 sequence (P35869 whole entry): T1 sequence (P35869 whole entry)
The series is described as follows: Activation of AhR in human MDA-MB-468 cells assessed as fold increase in CYP1A1 mRNA expression at 5 uM measured after 8 hrs by qPCR assay relative to control. Format: cell-based. Particulars: read-out: FC. The method in brief: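 MDA-MB-468 cells were exposed for 8 h, then total RNA was extracted. CYP1A1 was quantified by qPCR with β2M as reference: 95 °C for 5 min, then 40 cycles of 95 °C for 5 s and 60 °C for 10 s. Fold change was calculated by the comparative Ct method.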

In general, GI50 refers to the concentration that inhibits growth by half. As for `N#C/C(=C\c1ccc(OCC(O)CN2CCN(c3ccc(C#N)cc3)CC2)cc1)c1ccc(Cl)c(Cl)c1` (racemic), the 50% growth inhibitory concentration (GI50) was 2.3 µM in series [1]; 15 µM in series [2]; 31 µM in series [3]; > 50 µM in [4]; 20 µM in [5]; 17 µM in series [6]. Besides, the GI50 in series [8] is 6 µM; in series [9], > 50 µM; in series [11], 5.8 µM; in series [13] it was > 50 µM; in series [14], 50 µM; in [16], > 50 µM. Further, the fold induction at 25 µM in series [7] came out at 1.84; in series [17], 1.69. In addition, in series [10], the 50% growth inhibitory concentration (GI50) at 72 h came to 47 µM. The selectivity ratio in [12] stood at 8.1; in series [15], 20; in [18], 7.8. The fold induction at 8 h, 5 µM in [19] amounted to 7.6.
